Laboratory results: ChEMBL document CHEMBL1773057, “Design, synthesis and in vitro antimicrobial evaluation of novel Imidazo[1,2-a]pyridine and imidazo[2,1-b][1,3]benzothiazole motifs” (2011)
In brackets after ≈: the same amount, converted by molar mass.

Experiments:
Format in all cases: functional
Candida albicans = assay: Antimicrobial activity against Candida albicans after 48 hrs by broth microdilution method
How it was run: (§1)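 Fungi were grown on Sabouraud dextrose agar. Inocula were prepared in Sabouraud liquid medium at 37 °C for 12 h, then diluted in RPMI-1640 with L-glutamine, MOPS-buffered at pH 7. Compounds were made as 1000 µg/mL stocks in 50% DMSO/H₂O and tested as two-fold dilutions from 500 µg/mL. Sealed plates were incubated at 37 °C for 48 h in a humid chamber. MIC was the lowest concentration without visible turbidity.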

Aspergillus flavus = assay: Antimicrobial activity against Aspergillus flavus after 48 hrs by broth microdilution method; how it was run: as §1
Escherichia coli = assay: Antimicrobial activity against Escherichia coli after 24 hrs by broth microdilution method
How it was run: (§2)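 Broth microdilution. Bacteria were grown on Mueller-Hinton agar and diluted in Mueller-Hinton broth. Compounds were made as 1000 µg/mL stocks in 50% DMSO/H₂O and added to wells as two-fold dilutions starting at 500 µg/mL, then inoculated. Sealed plates were incubated at 37 °C for 24 h in a humid chamber. MIC was the lowest concentration with no visible turbidity.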

Enterococcus faecalis = assay: Antimicrobial activity against Enterococcus faecalis after 24 hrs by broth microdilution method; how it was run: as §2
Nannizzia gypsea = assay: Antimicrobial activity against Microsporum gypseum after 48 hrs by broth microdilution method; how it was run: as §1
Staphylococcus aureus = assay: Antimicrobial activity against Staphylococcus aureus after 24 hrs by broth microdilution method; how it was run: as §2
Priestia megaterium = assay: Antimicrobial activity against Bacillus megaterium after 24 hrs by broth microdilution method; how it was run: as §2
Klebsiella aerogenes = assay: Antimicrobial activity against Enterobacter aerogenes after 24 hrs by broth microdilution method; how it was run: as §2
Candida parapsilosis = assay: Antimicrobial activity against Candida parapsilosis after 48 hrs by broth microdilution method; details: Lodderomyces parapsilosis; how it was run: as §1
Pseudomonas aeruginosa = assay: Antimicrobial activity against Pseudomonas aeruginosa after 24 hrs by broth microdilution method; how it was run: as §2

Row | Structure (SMILES) | MIC (Candida albicans) | MIC (Aspergillus flavus) | MIC (Escherichia coli) | MIC (Enterococcus faecalis) | MIC (Nannizzia gypsea) | MIC (Staphylococcus aureus) | MIC (Priestia megaterium) | MIC (Klebsiella aerogenes) | MIC (Candida parapsilosis) | MIC (Pseudomonas aeruginosa)
1 | Cc1ccc(-c2cnc(-c3ccc4nc(-c5cnc6ccc(Br)cc6c5)c(Nc5ccc(F)cc5)n4c3)[nH]2)cc1 | 13.1 µg/mL (≈ 22.3 µM) | 12.6 µg/mL (≈ 21.4 µM) | 3.42 µg/mL (≈ 5.8 µM) | 2.26 µg/mL (≈ 3.83 µM) | 11.5 µg/mL (≈ 19.5 µM) | 1.95 µg/mL (≈ 3.31 µM) | 5.14 µg/mL (≈ 8.72 µM) | 2.78 µg/mL (≈ 4.72 µM) | 12.6 µg/mL (≈ 21.3 µM) | 2.89 µg/mL (≈ 4.9 µM)
2 | OC(Cn1cncn1)(Cn1cncn1)c1ccc(F)cc1F [FLUCONAZOLE] | 2.11 µg/mL (≈ 6.89 µM) | 9.22 µg/mL (≈ 30.1 µM) | – | – | 6.57 µg/mL (≈ 21.5 µM) | – | – | – | 4.35 µg/mL (≈ 14.2 µM) | –
3 | Fc1ccc(Nc2c(-c3cnc4ccc(Br)cc4c3)nc3sc4cc(F)ccc4n23)cc1 | 1.21 µg/mL (≈ 2.38 µM) | 1.3 µg/mL (≈ 2.56 µM) | 0.35 µg/mL (≈ 0.69 µM) | 0.51 µg/mL (≈ 1.01 µM) | 1.24 µg/mL (≈ 2.44 µM) | 0.43 µg/mL (≈ 0.848 µM) | 1.12 µg/mL (≈ 2.21 µM) | 0.51 µg/mL (≈ 1.01 µM) | 1.13 µg/mL (≈ 2.23 µM) | 0.34 µg/mL (≈ 0.67 µM)
4 | COc1ccc2c(c1)sc1nc(-c3c[nH]c4ccc(Br)cc34)c(Nc3ccc(F)cc3)n12 | 4.12 µg/mL (≈ 8.12 µM) | 3.21 µg/mL (≈ 6.33 µM) | 8.12 µg/mL (≈ 16 µM) | 10.6 µg/mL (≈ 20.8 µM) | 4.14 µg/mL (≈ 8.16 µM) | 7.33 µg/mL (≈ 14.4 µM) | 13.2 µg/mL (≈ 26.1 µM) | 8.13 µg/mL (≈ 16 µM) | 5.63 µg/mL (≈ 11.1 µM) | 9.69 µg/mL (≈ 19.1 µM)
5 | O=[N+]([O-])c1ccc(-c2cnc(-c3ccc4nc(-c5c[nH]c6ccc(Br)cc56)c(Nc5ccc(F)cc5)n4c3)[nH]2)cc1 | 8.72 µg/mL (≈ 14.3 µM) | 9.35 µg/mL (≈ 15.4 µM) | 2.13 µg/mL (≈ 3.5 µM) | 3.17 µg/mL (≈ 5.21 µM) | 7.44 µg/mL (≈ 12.2 µM) | 2.52 µg/mL (≈ 4.14 µM) | 4.24 µg/mL (≈ 6.97 µM) | 2.35 µg/mL (≈ 3.86 µM) | 6.22 µg/mL (≈ 10.2 µM) | 2.11 µg/mL (≈ 3.47 µM)
6 | Cc1ccc2ncc(-c3nc4sc5cc(F)ccc5n4c3Nc3ccc(F)cc3)cc2c1 | 12.2 µg/mL (≈ 27.5 µM) | 13.4 µg/mL (≈ 30.2 µM) | 10.4 µg/mL (≈ 23.5 µM) | 9.45 µg/mL (≈ 21.4 µM) | 18.4 µg/mL (≈ 41.6 µM) | 8.63 µg/mL (≈ 19.5 µM) | 18.6 µg/mL (≈ 42.1 µM) | 9.57 µg/mL (≈ 21.6 µM) | 14.4 µg/mL (≈ 32.6 µM) | 9.66 µg/mL (≈ 21.8 µM)
7 | Fc1ccc(Nc2c(-c3cnc4ccc(Br)cc4c3)nc3ccc(-c4nnc(-c5ccc(F)cc5)o4)cn23)cc1 | 1.22 µg/mL (≈ 2.05 µM) | 1.32 µg/mL (≈ 2.22 µM) | 0.75 µg/mL (≈ 1.26 µM) | 1.38 µg/mL (≈ 2.32 µM) | 1.14 µg/mL (≈ 1.91 µM) | 0.46 µg/mL (≈ 0.773 µM) | 2.21 µg/mL (≈ 3.71 µM) | 0.41 µg/mL (≈ 0.689 µM) | 1.35 µg/mL (≈ 2.27 µM) | 0.75 µg/mL (≈ 1.26 µM)
8 | Fc1ccc(Nc2c(-c3c[nH]c4ccc(Br)cc34)nc3ccc(-c4nnc(-c5ccc(F)cc5)o4)cn23)cc1 | 2.54 µg/mL (≈ 4.35 µM) | 3.13 µg/mL (≈ 5.37 µM) | 0.11 µg/mL (≈ 0.189 µM) | 0.37 µg/mL (≈ 0.634 µM) | 4.25 µg/mL (≈ 7.28 µM) | 0.31 µg/mL (≈ 0.531 µM) | 1.97 µg/mL (≈ 3.38 µM) | 0.35 µg/mL (≈ 0.6 µM) | 2.22 µg/mL (≈ 3.81 µM) | 0.21 µg/mL (≈ 0.36 µM)
9 | Cc1ccc(-c2nnc(-c3ccc4nc(-c5c[nH]c6ccc(Br)cc56)c(Nc5ccc(F)cc5)n4c3)o2)cc1 | 11.6 µg/mL (≈ 20.1 µM) | 6.55 µg/mL (≈ 11.3 µM) | 6.72 µg/mL (≈ 11.6 µM) | 7.56 µg/mL (≈ 13 µM) | 13.4 µg/mL (≈ 23.1 µM) | 3.13 µg/mL (≈ 5.4 µM) | 6.44 µg/mL (≈ 11.1 µM) | 4.42 µg/mL (≈ 7.63 µM) | 10.4 µg/mL (≈ 18 µM) | 5.64 µg/mL (≈ 9.73 µM)
10 | Fc1ccc(Nc2c(-c3c[nH]c4ccc(Br)cc34)nc3ccc(-c4nc5ccc(F)cc5[nH]4)cn23)cc1 | 11.3 µg/mL (≈ 20.4 µM) | 12.2 µg/mL (≈ 22 µM) | 1.12 µg/mL (≈ 2.02 µM) | 1.36 µg/mL (≈ 2.45 µM) | 9.14 µg/mL (≈ 16.5 µM) | 1.12 µg/mL (≈ 2.02 µM) | 1.43 µg/mL (≈ 2.57 µM) | 1.15 µg/mL (≈ 2.07 µM) | 10.4 µg/mL (≈ 18.7 µM) | 1.51 µg/mL (≈ 2.72 µM)
11 | Fc1ccc(Nc2c(-c3c[nH]c4ccc(Br)cc34)nc3sc4cc(F)ccc4n23)cc1 | 2.23 µg/mL (≈ 4.5 µM) | 2.13 µg/mL (≈ 4.3 µM) | 0.44 µg/mL (≈ 0.888 µM) | 0.87 µg/mL (≈ 1.76 µM) | 3.15 µg/mL (≈ 6.36 µM) | 0.18 µg/mL (≈ 0.363 µM) | 1.69 µg/mL (≈ 3.41 µM) | 0.32 µg/mL (≈ 0.646 µM) | 2.32 µg/mL (≈ 4.68 µM) | 0.53 µg/mL (≈ 1.07 µM)
12 | Fc1ccc(Nc2c(-c3cnc4ccc(F)cc4c3)nc3sc4cc(F)ccc4n23)cc1 | 1.12 µg/mL (≈ 2.51 µM) | 1.23 µg/mL (≈ 2.76 µM) | 0.23 µg/mL (≈ 0.515 µM) | 0.21 µg/mL (≈ 0.47 µM) | 1.2 µg/mL (≈ 2.69 µM) | 0.26 µg/mL (≈ 0.582 µM) | 0.83 µg/mL (≈ 1.86 µM) | 0.34 µg/mL (≈ 0.762 µM) | 1.14 µg/mL (≈ 2.55 µM) | 0.15 µg/mL (≈ 0.336 µM)
13 | Fc1ccc(Nc2c(-c3c[nH]c4ccc(Br)cc34)nc3ccc(-c4ncc(-c5ccc(F)cc5)[nH]4)cn23)cc1 | 3.21 µg/mL (≈ 5.52 µM) | 3.25 µg/mL (≈ 5.59 µM) | 0.42 µg/mL (≈ 0.722 µM) | 1.96 µg/mL (≈ 3.37 µM) | 8.12 µg/mL (≈ 14 µM) | 0.23 µg/mL (≈ 0.396 µM) | 1.13 µg/mL (≈ 1.94 µM) | 0.17 µg/mL (≈ 0.292 µM) | 4.61 µg/mL (≈ 7.93 µM) | 0.52 µg/mL (≈ 0.894 µM)
